pIC50: −log10 of the molar value. *1 amine or outer side, *2 acyl side, *3 side chain or, on linkers, in order; H or OH if unused. Where a SMILES comes first, the peptide text is derived from it. Bridges are numbered along the chain shown (N, C = ends). [ ]: non-standard residue; d: D form. Pro(trans-4-NH2) = O=C([C@@H]1C[C@@H](N[*:3])CN1[*:1])[*:2]
Columns and labels:
Integrin alpha-V/beta-3 [1] = biological target: T1, Integrin alpha-V/beta-3 (Homo sapiens, UniProt P05106+P06756); test: Displacement of [125I]echistatin from human integrin alpha-V-beta-3 receptor by solid phase assay; assay type: protein-complex assay
How it was run: (§1)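 Competitive binding to purified human integrin protein (αVβ3 or αVβ5) measured as inhibition of [¹²⁵I]-echistatin specific binding over a range of inhibitor concentrations. Each point is the mean ± SEM of triplicate determinations, and IC50 is read from the inhibition curves.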
Target sequence in this assay (P05106 27-788 limits assumed): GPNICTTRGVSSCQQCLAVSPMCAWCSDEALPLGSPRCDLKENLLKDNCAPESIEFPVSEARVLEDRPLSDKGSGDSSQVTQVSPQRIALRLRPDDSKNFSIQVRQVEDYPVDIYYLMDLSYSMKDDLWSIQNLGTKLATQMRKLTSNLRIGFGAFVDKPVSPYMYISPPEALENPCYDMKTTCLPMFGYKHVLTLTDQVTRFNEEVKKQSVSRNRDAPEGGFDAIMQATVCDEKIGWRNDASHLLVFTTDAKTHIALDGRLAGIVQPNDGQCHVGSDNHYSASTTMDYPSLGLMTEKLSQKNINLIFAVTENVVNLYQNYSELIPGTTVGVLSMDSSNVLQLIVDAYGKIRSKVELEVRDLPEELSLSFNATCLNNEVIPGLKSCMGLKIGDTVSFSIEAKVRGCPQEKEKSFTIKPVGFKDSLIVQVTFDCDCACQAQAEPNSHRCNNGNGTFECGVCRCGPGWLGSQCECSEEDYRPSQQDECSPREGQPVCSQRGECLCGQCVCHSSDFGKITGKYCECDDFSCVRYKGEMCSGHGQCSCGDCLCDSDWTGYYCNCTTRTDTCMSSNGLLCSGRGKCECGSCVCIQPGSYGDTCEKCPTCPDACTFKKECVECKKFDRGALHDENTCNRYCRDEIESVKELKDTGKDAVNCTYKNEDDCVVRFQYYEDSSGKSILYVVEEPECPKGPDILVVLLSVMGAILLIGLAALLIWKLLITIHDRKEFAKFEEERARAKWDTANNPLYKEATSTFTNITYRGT
Target sequence in this assay (P06756 31-889 limits assumed): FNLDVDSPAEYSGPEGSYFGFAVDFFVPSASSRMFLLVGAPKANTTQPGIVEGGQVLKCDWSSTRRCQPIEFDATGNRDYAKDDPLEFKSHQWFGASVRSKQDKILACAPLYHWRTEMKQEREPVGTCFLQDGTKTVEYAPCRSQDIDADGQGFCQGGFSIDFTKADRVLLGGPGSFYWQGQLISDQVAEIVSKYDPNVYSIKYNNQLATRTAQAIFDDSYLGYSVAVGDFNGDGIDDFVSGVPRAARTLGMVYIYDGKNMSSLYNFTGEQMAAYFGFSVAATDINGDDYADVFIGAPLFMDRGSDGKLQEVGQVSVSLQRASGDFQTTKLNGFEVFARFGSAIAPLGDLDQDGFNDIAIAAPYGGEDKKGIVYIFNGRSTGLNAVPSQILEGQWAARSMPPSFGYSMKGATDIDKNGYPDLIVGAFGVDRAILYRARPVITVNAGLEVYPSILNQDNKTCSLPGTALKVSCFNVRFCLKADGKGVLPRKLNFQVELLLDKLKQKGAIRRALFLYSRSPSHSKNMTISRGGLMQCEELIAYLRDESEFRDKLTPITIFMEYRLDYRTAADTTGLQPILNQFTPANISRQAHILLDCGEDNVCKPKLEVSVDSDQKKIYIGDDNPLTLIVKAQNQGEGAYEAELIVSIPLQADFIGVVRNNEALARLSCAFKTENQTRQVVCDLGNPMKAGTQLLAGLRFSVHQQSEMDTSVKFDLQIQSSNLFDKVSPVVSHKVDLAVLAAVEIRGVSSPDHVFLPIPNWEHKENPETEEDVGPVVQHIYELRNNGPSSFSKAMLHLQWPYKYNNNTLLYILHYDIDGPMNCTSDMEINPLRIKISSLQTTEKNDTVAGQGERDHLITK
Target sequence in this assay (P06756 891-1048 limits assumed): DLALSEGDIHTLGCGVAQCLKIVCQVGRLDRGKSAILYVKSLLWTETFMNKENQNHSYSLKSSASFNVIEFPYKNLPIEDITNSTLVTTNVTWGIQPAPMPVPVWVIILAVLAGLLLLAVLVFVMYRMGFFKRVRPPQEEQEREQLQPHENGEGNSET

Integrin alpha-V/beta-5 [2] = biological target: T2, Integrin alpha-V/beta-5 (Homo sapiens, UniProt P06756+P18084); test: Displacement of [125I]echistatin from human integrin alpha-V-beta-5 receptor by solid phase assay; assay type: protein-complex assay; how it was run: as §1
Target sequence in this assay (P06756 31-889 limits assumed): as the sequence (P06756 31-889 limits assumed) above
Target sequence in this assay (P06756 891-1048 limits assumed): as the sequence (P06756 891-1048 limits assumed) above
Target sequence in this assay (P18084 24-799 limits assumed): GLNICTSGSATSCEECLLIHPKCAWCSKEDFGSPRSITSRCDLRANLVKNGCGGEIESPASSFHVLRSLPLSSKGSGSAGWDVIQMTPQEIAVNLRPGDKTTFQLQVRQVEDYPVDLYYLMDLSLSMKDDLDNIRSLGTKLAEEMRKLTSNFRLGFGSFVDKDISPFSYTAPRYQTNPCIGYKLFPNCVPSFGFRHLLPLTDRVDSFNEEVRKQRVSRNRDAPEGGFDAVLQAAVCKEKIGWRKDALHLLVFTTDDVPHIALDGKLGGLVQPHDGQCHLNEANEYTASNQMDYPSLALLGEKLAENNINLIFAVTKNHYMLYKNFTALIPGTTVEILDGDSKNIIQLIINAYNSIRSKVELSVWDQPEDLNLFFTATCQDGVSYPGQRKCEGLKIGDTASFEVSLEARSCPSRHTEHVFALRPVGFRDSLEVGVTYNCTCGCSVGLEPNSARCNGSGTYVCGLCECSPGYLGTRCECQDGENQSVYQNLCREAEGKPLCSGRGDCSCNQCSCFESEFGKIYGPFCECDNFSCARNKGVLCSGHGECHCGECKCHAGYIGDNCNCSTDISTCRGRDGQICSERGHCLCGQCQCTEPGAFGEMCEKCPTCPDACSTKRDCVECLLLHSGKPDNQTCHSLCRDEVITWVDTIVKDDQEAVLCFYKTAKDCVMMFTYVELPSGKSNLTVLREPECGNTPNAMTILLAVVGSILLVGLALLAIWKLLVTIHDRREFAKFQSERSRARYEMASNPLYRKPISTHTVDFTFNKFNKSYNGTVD

Integrin alpha-V/beta-3 [3] = biological target: T1, Integrin alpha-V/beta-3; test: Displacement of [125I]echistatin from human integrin alpha-V-beta-3 receptor low affinity state by solid phase assay relative to control; assay type: protein-complex assay; design: concentration or dose not given beside the values; settings: concentration not given here
How it was run: (§2)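 Competition for [125I]-echistatin specific binding to purified human αvβ3 or αvβ5 integrin protein. Inhibition was plotted against test compound concentration. Each point is the mean ± SEM of triplicate determinations.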

Integrin alpha-V/beta-5 [4] = biological target: T2, Integrin alpha-V/beta-5; test: Displacement of [125I]echistatin from human integrin alpha-V-beta-5 receptor high affinity state by solid phase assay relative to control; assay type: protein-complex assay; settings: concentration not given here
Integrin alpha-V/beta-3 [5] = biological target: T1, Integrin alpha-V/beta-3; test: Displacement of [125I]echistatin from human integrin alpha-V-beta-3 receptor high affinity state by solid phase assay relative to control; assay type: protein-complex assay; design: concentration or dose not given beside the values; settings: concentration not given here; how it was run: as §2
Integrin alpha-V/beta-5 [6] = biological target: T2, Integrin alpha-V/beta-5; test: Displacement of [125I]echistatin from human integrin alpha-V-beta-5 receptor low affinity state by solid phase assay relative to control; assay type: protein-complex assay; settings: concentration not given here
Integrin alpha-V/beta-3 [7] = biological target: T1, Integrin alpha-V/beta-3; test: Displacement of [125I]echistatin from human integrin alpha-V-beta-3 receptor low affinity state by solid phase assay; assay type: protein-complex assay
Target sequence in this assay (P05106 27-788 limits assumed): as the sequence (P05106 27-788 limits assumed) above
Target sequence in this assay (P06756 31-889 limits assumed): as the sequence (P06756 31-889 limits assumed) above
Target sequence in this assay (P06756 891-1048 limits assumed): as the sequence (P06756 891-1048 limits assumed) above

Integrin alpha-V/beta-3 [8] = biological target: T1, Integrin alpha-V/beta-3; test: Inhibition of human integrin alpha-v-beta-3 receptor mediated WM115 cell adhesion to vitronectin; assay type: cell-based, WM-115
Target sequence in this assay (P05106 27-788 limits assumed): as the sequence (P05106 27-788 limits assumed) above
Target sequence in this assay (P06756 31-889 limits assumed): as the sequence (P06756 31-889 limits assumed) above
Target sequence in this assay (P06756 891-1048 limits assumed): as the sequence (P06756 891-1048 limits assumed) above

Integrin alpha-5/beta-1 [9] = biological target: T3, Integrin alpha-5/beta-1 (Homo sapiens, UniProt P05556+P08648); test: Inhibition of human integrin alpha-5-beta-1 receptor mediated WM115 cell adhesion to vitronectin; assay type: cell-based, WM-115
Integrin alpha-V/beta-3 [10] = biological target: T1, Integrin alpha-V/beta-3; test: Inhibition of human integrin alpha-V-beta-3 receptor mediated K562 cell adhesion to vitronectin; assay type: cell-based
Target sequence in this assay (P05106 27-788 limits assumed): as the sequence (P05106 27-788 limits assumed) above
Target sequence in this assay (P06756 31-889 limits assumed): as the sequence (P06756 31-889 limits assumed) above
Target sequence in this assay (P06756 891-1048 limits assumed): as the sequence (P06756 891-1048 limits assumed) above

Integrin alpha-5/beta-1 [11] = biological target: T3, Integrin alpha-5/beta-1; test: Inhibition of human integrin alpha5beta1 receptor mediated K562 cell adhesion to vitronectin; assay type: cell-based
Integrin alpha-V/beta-5 [12] = biological target: T2, Integrin alpha-V/beta-5; test: Displacement of [125I]echistatin from human integrin alpha-V-beta-5 receptor low affinity state by solid phase assay; assay type: protein-complex assay
Target sequence in this assay (P06756 31-889 limits assumed): as the sequence (P06756 31-889 limits assumed) above
Target sequence in this assay (P06756 891-1048 limits assumed): as the sequence (P06756 891-1048 limits assumed) above
Target sequence in this assay (P18084 24-799 limits assumed): as the sequence (P18084 24-799 limits assumed) above

Structure (SMILES) | pIC50 (Integrin alpha-V/beta-3 [1]) | inhibition (Integrin alpha-V/beta-3 [3]) | inhibition (Integrin alpha-V/beta-3 [5]) | pIC50 (Integrin alpha-V/beta-3 [7]) | also measured
N=C(N)NCCC[C@@H]1NC(=O)[C@@H]2CC[C@H](C2)NC(=O)[C@H](CC(=O)O)NC(=O)CNC1=O | 9.59 |  |  |  | pIC50 (Integrin alpha-V/beta-5 [2]): 8.95
CCCCCCCN1C[C@@H]2C[C@H]1C(=O)N[C@@H](CCCNC(=N)N)C(=O)NCC(=O)N[C@@H](CC(=O)O)C(=O)N2 |  | 46.3% | 53.7% |  | inhibition (Integrin alpha-V/beta-5 [4]): 29%; inhibition (Integrin alpha-V/beta-5 [6]): 71%
NC(N)=NCCC[C@@H]1NC(=O)CNC(=O)[C@@H](CC(=O)O)N[C@H]2CCC[C@H]3CC[C@H](C1=O)N3C2=O | 8.25 |  |  |  | pIC50 (Integrin alpha-V/beta-5 [2]): 9.05
NC(N)=NCCC[C@@H]1NC(=O)[C@@H]2C[C@H](CN2C(=O)c2ccccc2)NC(=O)[C@H](CC(=O)O)NC(=O)CNC1=O | 6.76 |  |  | 6.49 | 
COC(=O)[C@H]1[C@@H]2NC(=O)[C@H](CC(=O)O)NC(=O)CNC(=O)[C@H](CCCNC(=N)N)NC(=O)[C@H](C(C)C)NC(=O)[C@@H]21 |  |  |  |  | pIC50 (Integrin alpha-V/beta-3 [8]): 7.70; pIC50 (Integrin alpha-5/beta-1 [9]): 5.82; pIC50 (Integrin alpha-V/beta-3 [10]): 7.70; pIC50 (Integrin alpha-5/beta-1 [11]): 5.82
CCC(=O)N1C[C@@H]2C[C@H]1C(=O)N[C@@H](CCCN=C(N)N)C(=O)NCC(=O)N[C@@H](CC(=O)O)C(=O)N2 | 8.25 |  |  | 6.60 | 
CCCCCCCN1C[C@@H]2C[C@H]1C(=O)N[C@@H](CCCN=C(N)N)C(=O)NCC(=O)N[C@@H](CC(=O)O)C(=O)N2 | 8.55 |  |  | 6.75 | pIC50 (Integrin alpha-V/beta-5 [12]): 7.21; pIC50 (Integrin alpha-V/beta-5 [2]): 7.44
CCC(=O)N1C[C@@H]2C[C@H]1C(=O)N[C@@H](CCCNC(=N)N)C(=O)NCC(=O)N[C@@H](CC(=O)O)C(=O)N2 |  | 57.9% | 42.1% |  | 
N=C(N)NCCC[C@@H]1NC(=O)[C@@H]2C[C@H](CN2)NC(=O)[C@H](CC(=O)O)NC(=O)CNC1=O (H-[Pro(trans-4-NH2)]RGD; lactam 1-C) |  | 15.5% | 84.5% |  | 
NC(N)=NCCC[C@@H]1NC(=O)[C@@H]2C[C@@H](CN2C(=O)c2ccccc2)NC(=O)[C@H](CC(=O)O)NC(=O)CNC1=O | 8.29 |  |  | 6.22 | 
N=C(N)NCCC[C@@H]1NC(=O)[C@@H]2C[C@@H](CN2C(=O)c2ccccc2)NC(=O)[C@H](CC(=O)O)NC(=O)CNC1=O |  | 42.2% | 57.8% |  | 
N=C(N)NCCC[C@@H]1NC(=O)[C@@H]2C[C@H](CN2C(=O)c2ccccc2)NC(=O)[C@H](CC(=O)O)NC(=O)CNC1=O |  | 68.4% | 31.6% |  | 
